Results from ChEMBL document CHEMBL1221168, “Activity-based probes that target diverse cysteine protease families” (Nat Chem Biol, 2005).
The source made the active and inactive calls. The rule behind the calls is not given here. Square brackets hold non-standard residues; d marks the D form. Peptide text beside a SMILES is read from it. * marks the point of attachment. ξ: configuration not given here. AspCH2OBz(2,6-Me2) = Cc1cccc(C)c1C(=O)OCC(=O)[C@H](CC(=O)O)N*; Biotin = O=C1N[C@H]2[C@H](CS[C@H]2CCCCC(=O)*)N1; Tyr(3-I) = N[C@@H](Cc1ccc(O)c(I)c1)C(=O)O; X1 = O=C1N[C@@H]2CSC(CCCCC(=O)*)[C@@H]2N1; ξD = NC(CC(=O)O)C(=O)O; Ahx = NCCCCCC(=O)O; CH2F = FC*

Columns and labels:
Legumain (Homo sapiens) [1] = biological target: T1, Legumain (Homo sapiens) (UniProt Q99538); assay: Binding affinity to legumain in human 8.1.6 cells assessed as protein labeling at 10 uM after 30 mins by SDS-PAGE based affinity blotting; format: cell-based; conditions: tested as the 125I-labelled form
T1 sequence (whole entry): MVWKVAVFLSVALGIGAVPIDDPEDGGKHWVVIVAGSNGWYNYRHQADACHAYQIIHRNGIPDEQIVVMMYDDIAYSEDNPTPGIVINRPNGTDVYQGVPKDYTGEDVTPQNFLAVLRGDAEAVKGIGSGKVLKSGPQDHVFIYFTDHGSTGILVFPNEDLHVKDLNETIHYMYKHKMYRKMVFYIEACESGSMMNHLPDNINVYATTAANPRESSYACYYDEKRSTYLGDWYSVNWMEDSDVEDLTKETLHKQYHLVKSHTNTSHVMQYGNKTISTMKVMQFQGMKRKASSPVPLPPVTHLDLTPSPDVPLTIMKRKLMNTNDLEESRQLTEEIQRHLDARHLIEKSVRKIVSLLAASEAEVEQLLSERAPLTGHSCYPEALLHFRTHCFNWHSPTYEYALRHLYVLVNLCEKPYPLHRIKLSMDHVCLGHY
Summary of the method: (§1)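 B cell lines (2.2.93, 8.1.6, Raji) and Jurkat T cell pellets were lysed in 50 mM citrate phosphate, 1% CHAPS, 0.5% Triton, 5 mM DTT for 10 min on ice, then spun at 14,000g for 15 min at 4 °C. Lysates were set to 1 mg/ml in citrate phosphate pH 5.8, 0.1% CHAPS, 5 mM DTT and labeled for 30 min at 37 °C. Read-out was SDS-PAGE and biotin affinity blot.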

Caspase-8 (Homo sapiens) = Caspase-8 (Homo sapiens) (UniProt Q14790); assay: Binding affinity to human recombinant caspase 8 assessed as protein labeling by SDS-PAGE based affinity blotting; conditions: tested as the 125I-labelled form
Legumain (Homo sapiens) [2] = biological target: T1, Legumain (Homo sapiens); assay: Binding affinity to legumain in human 8.1.6 cells assessed as protein labeling at 10 uM after 30 mins immunoprecipitation; format: cell-based; conditions: tested as the 125I-labelled form
Summary of the method: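 8.1.6 B cell lysate at 1 mg/ml in citrate phosphate pH 5.8, 0.1% CHAPS, 5 mM DTT was labeled with probe for 30 min at 37 °C. Legumain was then immunoprecipitated with polyclonal anti-legumain antisera. Input, pellet and supernatant were probed for biotinylated proteins.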

Legumain (Homo sapiens) [3] = biological target: T1, Legumain (Homo sapiens); assay: Binding affinity to human purified legumain assessed as protein labeling; conditions: tested as the 125I-labelled form
Legumain (Homo sapiens) [4] = biological target: T1, Legumain (Homo sapiens); assay: Binding affinity to legumain in human 2.2.93 cells assessed as protein labeling at 10 uM after 30 mins by SDS-PAGE based affinity blotting; format: cell-based; conditions: tested as the 125I-labelled form; summary of the method: as §1
Caspase-7 (Homo sapiens) [5] = biological target: T2, Caspase-7 (Homo sapiens) (UniProt P55210); assay: Binding affinity to human recombinant caspase 7 assessed as protein labeling by SDS-PAGE based affinity blotting; conditions: tested as the 125I-labelled form
T2 sequence (whole entry): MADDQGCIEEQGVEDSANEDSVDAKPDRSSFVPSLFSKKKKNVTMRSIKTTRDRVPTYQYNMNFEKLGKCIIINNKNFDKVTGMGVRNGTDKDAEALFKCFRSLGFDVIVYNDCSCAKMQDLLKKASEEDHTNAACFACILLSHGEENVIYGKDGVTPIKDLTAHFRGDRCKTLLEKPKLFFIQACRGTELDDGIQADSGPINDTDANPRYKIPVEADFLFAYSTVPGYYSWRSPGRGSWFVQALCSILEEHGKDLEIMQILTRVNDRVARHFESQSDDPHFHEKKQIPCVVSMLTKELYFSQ

Legumain (Homo sapiens) [6] = biological target: T1, Legumain (Homo sapiens); assay: Binding affinity to legumain in human Jurkat T cells assessed as protein labeling at 10 uM after 30 mins by SDS-PAGE based affinity blotting; format: cell-based; conditions: tested as the 125I-labelled form; summary of the method: as §1
Legumain (Homo sapiens) [7] = biological target: T1, Legumain (Homo sapiens); assay: Binding affinity to legumain in human 8.1.6 cells assessed as protein labeling at 1 uM at acidic pH after 30 mins by SDS-PAGE based affinity blotting; conditions: tested as the 125I-labelled form
Legumain (Homo sapiens) [8] = biological target: T1, Legumain (Homo sapiens); assay: Binding affinity to legumain in human Raji cells assessed as protein labeling at 10 uM after 30 mins by SDS-PAGE based affinity blotting; format: cell-based; conditions: tested as the 125I-labelled form; summary of the method: as §1
Legumain (Mus musculus) = biological target: T3, Legumain (Mus musculus) (UniProt O89017); assay: Binding affinity to legumain in mouse spleen lysates assessed as protein labeling at 10 uM after 30 mins by SDS-PAGE based affinity blotting; format: tissue-based; conditions: tested as the 125I-labelled form
T3 sequence (whole entry): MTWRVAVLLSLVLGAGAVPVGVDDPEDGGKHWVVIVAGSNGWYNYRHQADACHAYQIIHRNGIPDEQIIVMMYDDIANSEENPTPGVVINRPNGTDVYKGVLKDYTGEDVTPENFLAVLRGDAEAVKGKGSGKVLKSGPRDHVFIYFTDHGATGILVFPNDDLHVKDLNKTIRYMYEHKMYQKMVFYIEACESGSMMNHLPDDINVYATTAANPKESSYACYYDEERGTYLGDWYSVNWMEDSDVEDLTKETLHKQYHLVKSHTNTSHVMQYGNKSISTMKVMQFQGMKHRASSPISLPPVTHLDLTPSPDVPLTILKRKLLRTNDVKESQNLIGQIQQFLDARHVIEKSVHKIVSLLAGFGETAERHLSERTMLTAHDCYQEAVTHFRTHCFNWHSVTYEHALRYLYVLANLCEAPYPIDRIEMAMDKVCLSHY

Caspase-3 (Homo sapiens) [9] = biological target: T4, Caspase-3 (Homo sapiens) (UniProt P42574); assay: Binding affinity to human recombinant caspase 3 assessed as protein labeling by SDS-PAGE based affinity blotting; conditions: tested as the 125I-labelled form
T4 sequence (whole entry): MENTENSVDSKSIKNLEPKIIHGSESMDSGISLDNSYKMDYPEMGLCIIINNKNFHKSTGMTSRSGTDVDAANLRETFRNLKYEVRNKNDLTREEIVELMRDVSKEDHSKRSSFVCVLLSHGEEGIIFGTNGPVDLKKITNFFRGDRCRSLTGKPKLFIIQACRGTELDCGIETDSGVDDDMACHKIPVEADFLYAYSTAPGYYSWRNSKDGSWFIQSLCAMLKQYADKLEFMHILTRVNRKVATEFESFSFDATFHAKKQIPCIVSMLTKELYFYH

Caspase-6 (Homo sapiens) = biological target: T5, Caspase-6 (Homo sapiens) (UniProt P55212); assay: Binding affinity to human recombinant caspase 6 assessed as protein labeling by SDS-PAGE based affinity blotting; conditions: tested as the 125I-labelled form
T5 sequence (whole entry): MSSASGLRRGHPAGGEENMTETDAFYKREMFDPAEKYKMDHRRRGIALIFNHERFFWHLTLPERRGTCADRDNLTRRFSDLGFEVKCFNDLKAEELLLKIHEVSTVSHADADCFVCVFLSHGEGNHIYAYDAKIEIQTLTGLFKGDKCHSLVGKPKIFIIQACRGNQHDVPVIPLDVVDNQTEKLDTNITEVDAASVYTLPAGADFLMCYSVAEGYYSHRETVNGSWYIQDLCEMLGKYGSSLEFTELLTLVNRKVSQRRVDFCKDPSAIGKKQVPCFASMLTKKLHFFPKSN

Caspase-7 (Homo sapiens) [10] = biological target: T2, Caspase-7 (Homo sapiens); assay: Binding affinity to caspase 7 in human Sh-SY-5Y cells extracts assessed as protein labeling by SDS-PAGE based affinity blotting; format: cell-free
Caspase-3 (Homo sapiens) [11] = biological target: T4, Caspase-3 (Homo sapiens); assay: Binding affinity to caspase 3 in human Sh-SY-5Y cells extracts assessed as protein labeling by SDS-PAGE based affinity blotting; format: cell-free
Caspase-9 (Homo sapiens) [12] = biological target: T6, Caspase-9 (Homo sapiens) (UniProt P55211); assay: Binding affinity to human recombinant caspase 9 assessed as protein labeling by SDS-PAGE based affinity blotting; conditions: tested as the 125I-labelled form
T6 sequence (whole entry): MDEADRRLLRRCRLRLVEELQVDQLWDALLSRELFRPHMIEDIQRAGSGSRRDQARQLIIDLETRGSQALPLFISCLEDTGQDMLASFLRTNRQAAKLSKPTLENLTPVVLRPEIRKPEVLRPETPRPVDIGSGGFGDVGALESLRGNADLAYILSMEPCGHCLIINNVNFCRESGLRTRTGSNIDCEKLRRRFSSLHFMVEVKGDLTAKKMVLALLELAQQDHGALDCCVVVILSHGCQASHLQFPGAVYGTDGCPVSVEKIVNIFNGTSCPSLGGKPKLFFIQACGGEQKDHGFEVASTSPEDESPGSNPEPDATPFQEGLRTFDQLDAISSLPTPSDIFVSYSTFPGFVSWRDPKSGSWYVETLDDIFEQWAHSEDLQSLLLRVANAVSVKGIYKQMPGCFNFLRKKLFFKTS

Caspase-9 (Homo sapiens) [13] = biological target: T6, Caspase-9 (Homo sapiens); assay: Binding affinity to caspase 9 in human Sh-SY-5Y cells extracts assessed as protein labeling by SDS-PAGE based affinity blotting; format: cell-free

Chain of Caspase-8 (Homo sapiens) (Q14790 217-374 limits assumed): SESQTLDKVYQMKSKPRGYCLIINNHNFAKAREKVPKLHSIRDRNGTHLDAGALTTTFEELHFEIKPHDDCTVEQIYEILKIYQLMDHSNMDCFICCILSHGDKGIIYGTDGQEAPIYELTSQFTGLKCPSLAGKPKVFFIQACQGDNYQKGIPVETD
Chain of Caspase-8 (Homo sapiens) (Q14790 385-479 limits assumed): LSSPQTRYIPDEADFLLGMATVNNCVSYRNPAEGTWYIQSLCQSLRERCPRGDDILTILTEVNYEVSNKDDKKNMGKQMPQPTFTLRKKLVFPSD

Row | SMILES | Activity (Legumain (Homo sapiens) [1]) | Activity (Caspase-8 (Homo sapiens)) | Activity (Legumain (Homo sapiens) [2]) | Activity (Legumain (Homo sapiens) [3]) | Activity (Legumain (Homo sapiens) [4]) | Activity (Caspase-7 (Homo sapiens) [5]) | Activity (Legumain (Homo sapiens) [6]) | Activity (Legumain (Homo sapiens) [7]) | Activity (Legumain (Homo sapiens) [8]) | Activity (Legumain (Mus musculus)) | Activity (Caspase-3 (Homo sapiens) [9]) | Activity (Caspase-6 (Homo sapiens)) | Activity (Caspase-7 (Homo sapiens) [10]) | Activity (Caspase-3 (Homo sapiens) [11]) | Activity (Caspase-9 (Homo sapiens) [12]) | Activity (Caspase-9 (Homo sapiens) [13])
1 | CC(=O)N[C@@H](CCCCNC(=O)CCCCC1SC[C@H]2NC(=O)N[C@@H]12)C(=O)N[C@@H](Cc1ccc(O)c(I)c1)C(=O)NCCCCCC(=O)N[C@@H](CC(=O)O)C(=O)COC(=O)c1c(C)cccc1C (stereo not given in full) | Active | Active | Active | Active | Active | Active | Active | Active | Active | Active | Active | Active | – | – | – | –
2 | COC(=O)CC(NC(=O)[C@H](C)NC(=O)[C@@H](NC(=O)CCCCCNC(=O)CCCC[C@@H]1SC[C@@H]2NC(=O)N[C@@H]21)C(C)C)C(=O)CF (stereo partly drawn) ({Biotin-Ahx}-Val-Ala-[ξD](OMe)-CH2F) | – | – | – | – | – | – | – | – | – | – | – | – | Active | Active | – | –
3 | CC(=O)N[C@@H](CCCCNC(=O)CCCCC1SC[C@H]2NC(=O)N[C@@H]12)C(=O)N[C@@H](Cc1ccc(O)c(I)c1)C(=O)NCCCCCC(=O)N[C@@H](CCC(=O)O)C(=O)N[C@H](C(=O)N[C@@H](CC(=O)O)C(=O)COC(=O)c1c(C)cccc1C)C(C)C (stereo not given in full) (Ac-K(X1)[Tyr(3-I)][Ahx]EV-{AspCH2OBz(2,6-Me2)}) | – | Active | – | – | – | Active | – | – | – | – | Active | inactive | – | – | Active | Active
